Compound activity as filed in PubChem.
This is a sample that favours compounds with a hit; in the whole collection about 1.1% have one here.
SENP1 inh – human SENP1 catalytic domain inhibitors, primary screen, biochemical, FRET, uHTS. Sentrin-specific protease 1 (Homo sapiens), Q9P0U3. recombinant SENP1 catalytic domain, CyPet-SUMO1-YPet FRET cleavage. inhibition, % at 10 µM. 0.21% of 360,000 active. AID 624204, 2012;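 active means inhibition at least 30% at 10 µM, raw YFP signal under a set limit, fluorescence ratio 0.5 to 1.5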;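 further: 0% = enzyme with DMSO and 100% = no enzyme wells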
Target sequence (Q9P0U3 419-644 limits assumed): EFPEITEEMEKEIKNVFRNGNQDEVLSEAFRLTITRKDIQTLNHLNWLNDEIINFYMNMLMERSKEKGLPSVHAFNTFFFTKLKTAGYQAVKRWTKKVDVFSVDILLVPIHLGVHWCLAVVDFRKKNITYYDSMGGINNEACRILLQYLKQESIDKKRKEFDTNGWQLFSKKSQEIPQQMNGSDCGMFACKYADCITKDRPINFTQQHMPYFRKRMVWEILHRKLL
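Test system: human SENP1 catalytic domain; medium: Tris pH 8 buffer plus EDTA, NaCl, BME, BSA, NP40, catalase; incubation: 50 min reaction at room temperature; technique: FRET, CFP and YFP emission; controls: no-enzyme low control and enzyme-plus-DMSO high control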
FAS TE block – FAS thioesterase domain inhibitors, primary screen, biochemical, fluorescence intensity, uHTS. Fatty acid synthase (Homo sapiens), P49327. recombinant FAS-TE, OMFH fluorogenic substrate, fluorescence endpoint. inhibition, % at 15 µM. 0.67% of 360,000 active;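 active means compounds whose normalised, plate-corrected inhibition of enzyme fluorescence in the single-dose primary screen is 50% or more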;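 further: 0% = DMSO with enzyme and 100% = substrate without enzyme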
ABCB6 inh 2 – ABCB6 transporter inhibitors, primary screen, K562-ABCB6 cells, flow cytometry, MLPCN library; ATP-binding cassette sub-family B member 6 (Homo sapiens), Q9NP58; K562-ABCB6 porphyrin accumulation, 1 h; stronger effect = lower value; fluorescence ratio to DMSO, % at 10 µM; 0.19% of 360,000 active; AID 602162, 2011;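 active means fluorescence ratio to DMSO below 75%, the collection mean minus 3 SD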;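 further: signal is porphyrin accumulated inside mitochondria; 100% equals median channel fluorescence of DMSO control wells; lower ratio means ABCB6 inhibition with less porphyrin fluorescence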
hiPSC survival – enhancers of single-cell hiPSC survival, primary screen, ATPlite luminescence. 0.044% of 360,000 active. 100% = ROCK inhibitor wells, 0% = DMSO. survival enhancement, % at 20 µM; in the data active means survival enhancement above about 18%;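 further: cells exposed to compounds for 16 hours before the ATP read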
FAS-TE conf – FAS thioesterase domain inhibitors, confirmation, biochemical, fluorescence intensity, single concentration | recombinant FAS-TE, OMFH fluorogenic substrate | shares compounds with FAS TE block | AID 624325, 2012 | 45% of 2,300 active | inhibition, % at 15 µM;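 active means compounds inhibiting the enzyme by at least 50% at 15 µM in any one of the replicates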;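 further: 0% = enzyme with DMSO only and 100% = wells lacking enzyme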
* = called active by the depositor; nt = no result shown.

SMILES	SENP1 inh	FAS TE block	ABCB6 inh 2	hiPSC survival	FAS-TE conf
O=C(Nc1cccc(C(=O)O)c1)/C(=C/c1cccc([N+](=O)[O-])c1)NC(=O)c1cccc(Br)c1	-6	62*	101	0	58*
CCOC(=O)c1cc2c(=O)n3ccccc3nc2n(Cc2ccco2)c1=NC(=O)c1ccc(OC)cc1	-31	64*	94	0	47*
Cc1ccc(S(=O)(=O)N2CCN(c3ncnc4scc(-c5ccc(F)cc5)c34)CC2)cc1	-5	40	94	0	nt
CCCn1c(CN2CCN(c3cccc(Cl)c3)CC2)nc2c1c(=O)n(C)c(=O)n2C	3	34	101	-1	nt
CC(NC(=O)COC(=O)c1cc(NS(=O)(=O)c2ccc(Cl)c([N+](=O)[O-])c2)ccc1O)C1CC2CCC1C2 (stereo not drawn)	4	53*	99	16	51*
O=C(O)c1ccc(N/N=C/c2ccc(-c3cc(Cl)ccc3Cl)o2)cc1	-36	81*	103	0	84*
O=C1CCC[C@@H]2C[C@@]3(C[C@@H]4CCN1[C@H]24)Nc1cc(Cl)c(Cl)cc1NC3=NCc1ccccc1	-1	52*	98	4	36
CCOC1=C2[C@@H](CN(S(=O)(=O)c3ccc(C)cc3)[C@H]2c2ccccc2F)[C@H]2C(=O)N(c3ccccc3)C(=O)[C@H]2C1	3	32	95	-1	nt
CC(=O)N(C1=C(Cl)C(=O)c2ccccc2C1=O)C1CCCCC1	-13	80*	117	0	71*
CN(C(=O)COC(=O)c1cc([N+](=O)[O-])ccc1N1CCOCC1)C1CCCCC1	-1	89*	97	-1	93*
CCc1ccc(OCC(=O)N2c3ccccc3CCc3ccccc32)cc1	0	52*	102	1	22
Cc1cc(C[n+]2cc(Br)ccc2N)c2ncccc2c1	2	3	95	0	nt
CC1CCc2c(sc(NC(=O)C3c4ccccc4Oc4ccccc43)c2C(N)=O)C1 (stereo not drawn)	-8	7	94	0	nt
Cc1ccc(C)c(Nc2nc3c(S(=O)(=O)c4ccccc4)nnn3c3ccccc23)c1	-2	5	89	0	nt
CN(C(=O)COC(=O)c1c2c(nc3ccccc13)/C(=C/c1cccc([N+](=O)[O-])c1)CCC2)C1CCS(=O)(=O)C1 (stereo not drawn)	0	67*	92	1	14
O=C(COC(=O)c1cc([N+](=O)[O-])ccc1N1CCOCC1)c1ccc(F)cc1	-1	69*	98	0	40*
Cc1ccc(NC(=O)C2COc3ccccc3O2)cc1S(=O)(=O)N1CCOCC1 (stereo not drawn)	-2	4	97	0	nt
COC(=O)C1=C(C(=O)OC)[C@@H]2N(Cc3ccccc3)c3ccccc3[C@@]23C[C@@H](C(=O)OC)N(C(=O)c2cccs2)C3=N1	5	23	100	-2	nt
COc1ccc(NS(=O)(=O)c2ccc(O)c(C(=O)OCC(=O)NC(C)C3CC4CCC3C4)c2)cc1 (stereo not drawn)	3	6	91	0	nt
CC1=C(O)C(=O)C(c2c(C)cc(C)c(Br)c2C)=C(O)C1=O	-41	68*	96	-2	78*
CC(C)(C)c1ccc(OCCC(=O)OCC(=O)NCc2ccccc2)cc1	-1	65*	95	1	67*
CC1CCc2nc(NC(=O)CN3CCN(c4ccc(F)cc4)CC3)sc2C1 (stereo not drawn)	3	85*	102	0	79*
CCCCNC(=O)c1nc(C2CCN(S(=O)(=O)c3ccc(F)c(F)c3)CC2)oc1-c1ccccc1	1	24	95	1	nt
COC(=O)CC(NC(=O)Nc1ccc(C)cc1)c1cccc([N+](=O)[O-])c1 (stereo not drawn)	-1	53*	85	2	65*
